Structures are written as SMILES. Values after ≈ are worked out from the molar mass of the structure shown.

What is called MIC is the smallest concentration in the dilution series that meets the test's criterion for growth inhibition. As a reminder, the IC50 is the midpoint of a concentration-inhibition curve.

For series [1], the system named is Mycobacterium tuberculosis. As to the kind of experiment: Antimycobacterial activity against Mycobacterium tuberculosis H37Rv by agar dilution method. In kind it is functional. The method, boiled down:
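MIC by agar dilution on Middlebrook 7H11 agar supplemented with OADC, following an NCCLS-like procedure, run in duplicate. The MDR-TB clinical isolate was resistant to isoniazid, rifampicin, ethambutol and ofloxacin.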
For orientation: In agar dilution the substance is mixed into plates at graded concentrations.

Series [2] deals with Mycolicibacterium smegmatis. Nature of the series: Antimycobacterial activity against Mycobacterium smegmatis MC2 by agar dilution method. In kind it is functional. Summed up: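 Agar dilution on Middlebrook 7H11 agar supplemented with OADC, following an NCCLS-like procedure; MIC determined in duplicate against M. smegmatis ATCC 14468 (MC²).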
Series [3] in a line: Inhibition of Mycobacterium smegmatis DNA gyrase supercoiling activity. Also on record: species or system Mycolicibacterium smegmatis.
The subject of series [4] is Vero. As to the kind of experiment: Cytotoxicity against african green monkey Vero cells after 72 hrs by MTT assay. The format is cell-based. To be noted: Chlorocebus sabaeus. The method, boiled down: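 Vero mammalian cells were exposed to compounds for 72 h, with testing at 62.5 µg/ml. Viability was read as cellular conversion of MTT to formazan (non-radioactive cell proliferation kit), and IC50 was reported.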
In general terms: Tetrazolium assays rely on reduction of a dye to a coloured formazan, in cell work by metabolically active cells.

The subject of series [5] is Mus musculus. Nature of the series: Phototoxicity in Swiss albino mouse assessed as ear thickness at 140 mg/kg, po after 24 hrs of irradiation. The format is organism-based. To be noted: in vivo. Also on record: dose 140 mg/kg, route oral. Summed up:
(§1)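 Female Swiss albino mice (about 2 months, 20–25 g), fasted at least 18 h, received a single oral gavage of 140 mg/kg. Groups: six per group; lomefloxacin HCl 140 mg/kg; vehicle 0.5% aqueous sodium carboxymethylcellulose at 10 ml/kg. Mice were UV-irradiated for 4 h (about 18 J/cm²). Both ears were scored for erythema, edema and ear thickness (left/right averaged) pre-dose, at end of irradiation, and at about 24, 48, 72 and 96 h. Ear thickness change from baseline was tested by Student's t-tests.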

Series [6] relates to Mus musculus. As to the kind of experiment: Phototoxicity in Swiss albino mouse assessed as ear thickness at 140 mg/kg, po after 48 hrs of irradiation. Also on record: dose 140 mg/kg, route oral. The format is organism-based. To be noted: in vivo. The method, boiled down: as §1
Series [7] deals with Mus musculus. Nature of the series: Phototoxicity in Swiss albino mouse assessed as erythema incidence at 140 mg/kg, po after 4 hrs of irradiation. In kind it is organism-based. Also on record: dose 140 mg/kg, route oral. To be noted: in vivo. The method, boiled down:
as §1

Series [8] relates to Mus musculus. As to the kind of experiment: Phototoxicity in Swiss albino mouse assessed as ear thickness at 140 mg/kg, po after 96 hrs of irradiation. The format is organism-based. Also on record: dose 140 mg/kg, route oral. To be noted: in vivo. The method, boiled down: as §1
Series [9] relates to Mus musculus. As to the kind of experiment: Phototoxicity in Swiss albino mouse assessed as ear thickness at 140 mg/kg, po after 72 hrs of irradiation. In kind it is organism-based. Also on record: dose 140 mg/kg, route oral. To be noted: in vivo. The method, boiled down:
as §1

In series [10] the test system is Mus musculus. As to the kind of experiment: Phototoxicity in Swiss albino mouse assessed as ear thickness at 140 mg/kg, po after 4 hrs of irradiation. In kind it is organism-based. Also on record: dose 140 mg/kg, route oral. The following applies: in vivo. Summed up:
as §1

Series [11] deals with Mus musculus. As to the kind of experiment: Phototoxicity in Swiss albino mouse assessed as erythema incidence at 140 mg/kg, po after 96 hrs of irradiation. In kind it is organism-based. Also on record: dose 140 mg/kg, route oral. The following applies: in vivo. The method, boiled down:
as §1

For series [12], the system named is Mus musculus. Nature of the series: (§2) Phototoxicity in Swiss albino mouse assessed as erythema incidence at 140 mg/kg, po after 48 hrs of irradiation. In kind it is organism-based. Also on record: dose 140 mg/kg, route oral. To be noted: in vivo. Summed up:
as §1

Series [13] has as its system Mus musculus. The series is described as §2. The following applies: in vivo. Also on record: dose 140 mg/kg, route oral. The format is organism-based. Summed up:
as §1
This is another data set of the same source.

For series [14], the system named is Mus musculus. Nature of the series: Phototoxicity in Swiss albino mouse assessed as erythema incidence at 140 mg/kg, po after 24 hrs of irradiation. Also on record: dose 140 mg/kg, route oral. The following applies: in vivo. The format is organism-based. Summed up: as §1

Consider `O=C(O)c1c(=O)c2cc(F)c(N3CCC(n4c(=O)[nH]c5cc(Cl)ccc54)CC3)cc2n2c1sc1ccccc12`, for which the MIC in series [1] came to 2.77 µM (≈ 1.56 µg/mL); in series [2] it was 44.4 µM (≈ 25 µg/mL).

In the case of `O=C(O)c1c(=O)c2cc(F)c(N3CCC(N4CCCCC4)CC3)cc2n2c1sc1ccccc12`, the MIC in [1] is 0.39 µM (≈ 0.187 µg/mL); in [2], 6.53 µM (≈ 3.13 µg/mL). Moreover, the IC50 in series [3] is more than 50 µg/mL; in series [4], 130 µM.

As for `O=C(O)c1c(=O)c2cc(F)c(N3CCC4(CC3)OCCO4)cc2n2c1sc1ccccc12`, the Activity in series [5] was 0.31 mm; in series [6], 0.3 mm; in series [7] it was “Non-toxic”; in [8], 0.3 mm; in series [9] it was 0.28 mm; in series [10], 0.3 mm. In addition, the Activity entry in [11], in [12], in series [13] and in [14] was “Non-toxic” throughout. In addition, the MIC in series [1] came to 0.86 µM (≈ 0.391 µg/mL); in series [2], 6.89 µM (≈ 3.13 µg/mL). For the same compound, the IC50 in series [4] is more than 138 µM.

As to `CC(C)(C)NC(=O)C1c2ccccc2CCN1c1cc2c(cc1F)c(=O)c(C(=O)O)c1sc3ccccc3n12` (stereo unspecified), the MIC in series [1] worked out at 2.87 µM (≈ 1.56 µg/mL); in series [2], 46 µM (≈ 25 µg/mL). Besides, in series [4], half-maximal inhibition (IC50) required 115 µM.

In the case of `O=C(O)c1c(=O)c2cc(F)c(N3CCN(C(=O)C4COc5ccccc5O4)CC3)cc2n2c1sc1ccccc12` (stereo unspecified), the MIC in [1] amounted to 1.39 µM (≈ 0.778 µg/mL); in [2], 2.79 µM (≈ 1.56 µg/mL). The IC50 is more than 50 µg/mL in [3] and 112 µM in series [4].

For `CC(C)(C)OC(=O)NC1C2CN(c3cc4c(cc3F)c(=O)c(C(=O)O)c3sc5ccccc5n34)CC21` (stereo unspecified), the MIC came to 0.37 µM (≈ 0.189 µg/mL) in [1] and 6.14 µM (≈ 3.13 µg/mL) in series [2]. Further, the IC50 in [3] was 50 µg/mL (≈ 98.1 µM); in series [4], more than 113 µM.

`O=C(O)c1c(=O)c2cc([N+](=O)[O-])c(N3CCN(C(c4ccccc4)c4ccc(Cl)cc4)CC3)cc2n2c1sc1ccccc12` (stereo unspecified): the minimal inhibitory concentration (MIC) in series [1] was 5.01 µM (≈ 3.13 µg/mL); in series [2] it was 40 µM (≈ 25 µg/mL). This compound displayed an IC50 in series [4] of 50 µM.

Consider `O=C(O)c1c(=O)c2cc([N+](=O)[O-])c(N3CCC(n4c(=O)[nH]c5cc(Cl)ccc54)CC3)cc2n2c1sc1ccccc12`, for which the MIC is 5.31 µM (≈ 3.13 µg/mL) in series [1] and 84.8 µM (≈ 50 µg/mL) in [2].

Consider `O=C(O)c1c(=O)c2cc([N+](=O)[O-])c(N3CCC4(CC3)OCCO4)cc2n2c1sc1ccccc12`, for which the figures for the MIC in series [1] and in series [2] were 1.62 µM (≈ 0.78 µg/mL) and 104 µM (≈ 50 µg/mL), respectively. In addition, the IC50 in series [4] was 130 µM.

In the case of `CN1CCN(c2cc3c(cc2F)c(=O)c(C(=O)O)c2sc4ccccc4n23)CC1c1ccccc1` (stereo unspecified), the minimal inhibitory concentration (MIC) in series [1] worked out at 12.8 µM (≈ 6.25 µg/mL); in [2], 103 µM (≈ 50 µg/mL).

As for `CC(C)(C)OC(=O)NC1C2CN(c3cc4c(cc3[N+](=O)[O-])c(=O)c(C(=O)O)c3sc5ccccc5n34)CC21` (stereo unspecified), the MIC in series [1] was 2.91 µM (≈ 1.56 µg/mL); in series [2], 93.2 µM (≈ 50 µg/mL). 58.2 µM corresponded to half-maximal inhibition in series [4] (IC50).

In the case of `O=C(O)c1c(=O)c2cc(F)c(N3CCN(Cc4ccc5c(c4)OCO5)CC3)cc2n2c1sc1ccccc12`, the MIC in [1] was determined as 1.47 µM (≈ 0.781 µg/mL); in [2], 5.89 µM (≈ 3.13 µg/mL). In [4], this compound came in with an IC50 of more than 118 µM.

`CC1CN(c2cc3c(cc2[N+](=O)[O-])c(=O)c(C(=O)O)c2sc4ccccc4n23)CC(C)O1` (stereo unspecified): the MIC in [1] was determined as 6.9 µM (≈ 3.13 µg/mL); in series [2], 110 µM (≈ 50 µg/mL).

As for `O=C(O)c1c(=O)c2cc(F)c(N3CCN(C(c4ccccc4)c4ccc(Cl)cc4)CC3)cc2n2c1sc1ccccc12` (stereo unspecified), the MIC in series [1] is 2.61 µM (≈ 1.56 µg/mL); in series [2], 10.4 µM (≈ 6.25 µg/mL). For the same compound, in [4], inhibition was half-maximal at 104 µM (IC50).

`O=C(O)c1c(=O)c2cc([N+](=O)[O-])c(N3CCN(Cc4ccc5c(c4)OCO5)CC3)cc2n2c1sc1ccccc12`: the MIC worked out at 5.6 µM (≈ 3.13 µg/mL) in series [1] and 44.8 µM (≈ 25 µg/mL) in series [2]. The same compound gave an IC50 in series [4] of 112 µM.

Take `CC(C)(C)NC(=O)C1c2ccccc2CCN1c1cc2c(cc1[N+](=O)[O-])c(=O)c(C(=O)O)c1sc3ccccc3n12` (stereo unspecified): the results for the MIC in [1] and in series [2] were 2.73 µM (≈ 1.56 µg/mL) and 43.8 µM (≈ 25 µg/mL), respectively.

Consider `O=C(O)c1c(=O)c2cc([N+](=O)[O-])c(N3CCC(O)(c4ccc(Cl)cc4)CC3)cc2n2c1sc1ccccc12`, for which the results for the MIC in series [1] and in series [2] were 2.84 µM (≈ 1.56 µg/mL) and 90.9 µM (≈ 50 µg/mL), respectively. Besides, in [4], the IC50 is 114 µM.

`O=C(O)c1c(=O)c2cc(F)c(N3CCSCC3)cc2n2c1sc1ccccc12`: the MIC in [1] turned out to be 3.76 µM (≈ 1.56 µg/mL); in [2], 7.55 µM (≈ 3.13 µg/mL).

Source of the values: ChEMBL document CHEMBL1142419, “Antimycobacterial activities of novel 2-(sub)-3-fluoro/nitro-5,12-dihydro-5-oxobenzothiazolo[3,2-a]quinoline-6-carboxylic acid” (Bioorg Med Chem, 2008).
